In ChEMBL document CHEMBL1140187, “Anti-inflammatory cembranoids from the soft corals Sinularia querciformis and Sinularia granosa” (J Nat Prod, 2008) one finds EC50, Activity and IC50 data, which are given here for eight molecules.

Bounds are passed on as bounds.

For assay [1], the system named is HeLa. The assay is described as follows: Cytotoxicity against human HeLa cells by MTT method. It counts as functional. The note with it: read-out: ED50. In general terms: Formazan colour is commonly taken as a measure of viable cells.
Assay [2] relates to HEp-2. The assay is described as follows: Cytotoxicity against human Hep2 cells by MTT method. The format is functional. The conditions noted are these: HEp-2, read-out: ED50.
Assay [3] can be described thus: Cytotoxicity against human Doay cells by MTT method. The format is functional. The note with it: read-out: ED50.
The subject of assay [4] is MCF7. As to the kind of experiment: Cytotoxicity against human MCF7 cells by MTT method. The format is functional. The conditions noted are these: MCF7, read-out: ED50.
For assay [5], the system named is RAW264.7. The assay is described as follows: Reduction of LPS-induced COX2 expression in mouse Raw264.7 cells at 10 uM preincubated for 5 mins before LPS challenge relative to control. It counts as functional. The arrangement: scale not given: the % may be the effect or the level left. Summed up: (§1)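 RAW 264.7 murine macrophages grown in DMEM with 10% heat-inactivated FBS at 37 °C, 5% CO2, plated at 3 × 10^6 cells per 60 mm dish. Compound added 5 min before LPS (0.01 µg/mL), then 16 h incubation. Lysates were analysed by Western blot against iNOS and COX-2 (1:1000), with β-actin as loading control and ECL detection. Band IOD was expressed relative to the LPS-only control; one-way ANOVA with Student-Newman-Keuls test.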

Assay [6] relates to HeLa. The assay is described as follows: Cytotoxicity against human HeLa cells. It counts as functional, cell-based.
Assay [7] concerns HEp-2. The assay is described as follows: Cytotoxicity against human Hep2 cells. It counts as functional, cell-based.
Assay [8] can be described thus: Cytotoxicity against human Doay cells. It counts as functional, cell-based.
In assay [9] the test system is RAW264.7. The assay is described as follows: Reduction of LPS-induced iNOS expression in mouse Raw264.7 cells at 10 uM preincubated for 5 mins before LPS challenge relative to control. It counts as functional. On the set-up: scale not given: the % may be the effect or the level left. Summed up:
as §1

Assay [10] concerns MCF7. As to the kind of experiment: Cytotoxicity against human MCF7 cells. The format is functional, cell-based.

The IC50 is the point on the concentration scale where inhibition reaches its midpoint. With `C=C1C(=O)O[C@]2(C)CC[C@@H]1C[C@H](O)[C@@]1(C)CC[C@H](O1)[C@](C)(O)CCC2=O`, the EC50 (with HeLa [1]; with HEp-2 [2]; in assay [3]; in the assay with MCF7 [4]) was greater than 20 µg/mL in each case. Also, the Activity in the assay with RAW264.7 [5] came out at 17.4%. The IC50 (in the assay with HeLa [6]; with HEp-2 [7]; in assay [8]) was greater than 20 µg/mL throughout.
In the case of `C=C1C(=O)O[C@]2(C)CC[C@@H]1C[C@H](OC(C)=O)[C@@]1(C)CC[C@H](O1)[C@](C)(O)CCC2=O`, the EC50 (in the assay with HeLa [1]; with HEp-2 [2]; in [3]; in the assay on MCF7 [4]) was greater than 20 µg/mL in each case. In addition, the figures for the Activity in the assay with RAW264.7 [9] and in the assay with RAW264.7 [5] were 20.3% and 14%, respectively. The IC50 (in the assay on HeLa [6]; in the assay with HEp-2 [7]; in [8]) was greater than 20 µg/mL in each case.
With `C=C1C(=O)O[C@]2(C)CC[C@@H]1C[C@H](O)[C@@]1(C)CC[C@H](O1)C(=C)CC[C@H]2OC(C)=O` [GRANOSOLIDE A], the EC50 (in the assay on HeLa [1]; with HEp-2 [2]; in [3]; in the assay on MCF7 [4]) was greater than 20 µg/mL each time. Further, the IC50 (in the assay with HeLa [6]; with HEp-2 [7]; in [8]) was greater than 20 µg/mL throughout.
Regarding `C=C1C(=O)O[C@]2(C)CC[C@@H]1C[C@H](OC(C)=O)[C@@]1(C)CC[C@H](O1)C(=C)CC[C@H]2OC(C)=O` [GRANOSOLIDE B], the EC50 (in the assay on HeLa [1]; with HEp-2 [2]; in assay [3]; in the assay on MCF7 [4]) was greater than 20 µg/mL in each case. The IC50 (with HeLa [6]; with HEp-2 [7]; in assay [8]) was greater than 20 µg/mL in each case.
In the case of `C=C1C(=O)O[C@]2(C)CC[C@@H]1C[C@H](O)[C@@]1(C)CC[C@H](OC(C)=O)[C@@](C)(CCC2=O)O1` [QUERCIFORMOLIDE A], the EC50 (in the assay with HeLa [1]; with HEp-2 [2]; in [3]; with MCF7 [4]) was greater than 20 µg/mL throughout. Moreover, the IC50 (with HeLa [6]; in the assay on HEp-2 [7]; in assay [8]; in the assay with MCF7 [10]) was greater than 20 µg/mL each time.
As for `C=C1C(=O)O[C@]2(C)CC[C@@H]1C[C@H](O)[C@@]1(C)CC[C@H](O1)[C@](C)(O)CC[C@H]2OC(C)=O` [QUERCIFORMOLIDE B], the EC50 (with HeLa [1]; with HEp-2 [2]; in assay [3]; in the assay on MCF7 [4]) was greater than 20 µg/mL each time. The IC50 (with HeLa [6]; in the assay with HEp-2 [7]; in [8]) was greater than 20 µg/mL each time.
On to `C=C1C(=O)O[C@]2(C)CC[C@@H]1C[C@H](OC(C)=O)[C@@]1(C)CC[C@H](O1)[C@](C)(O)CC[C@H]2OC(C)=O` [QUERCIFORMOLIDE C], for which the EC50 (with HeLa [1]; in the assay with HEp-2 [2]; in [3]; in the assay with MCF7 [4]) was greater than 20 µg/mL throughout. This molecule came in with an Activity with RAW264.7 [9] of 23.7%. Moreover, the IC50 (with HeLa [6]; with HEp-2 [7]; in [8]) was greater than 20 µg/mL in each case.
Take `C=C1C(=O)O[C@]2(C)CC[C@@H]1C[C@H](O)[C@@]1(C)CC[C@H](O1)[C@](C)(O)CC[C@H]2O` [QUERCIFORMOLIDE D]: the EC50 (with HeLa [1]; in the assay on HEp-2 [2]; in assay [3]; in the assay on MCF7 [4]) was greater than 20 µg/mL throughout. For the same molecule, the IC50 (with HeLa [6]; in the assay on HEp-2 [7]; in assay [8]) was greater than 20 µg/mL throughout.
